A selection: hits, their analogues and other compounds. The true share with any hit is near 3.7%.
hERG protect = hERG rescue from dofetilide block, primary screen, cell-based, CHO-hERG, FluxOR thallium flux, dofetilide IC70; Voltage-gated inwardly rectifying potassium channel KCNH2 (Homo sapiens), Q12809; dofetilide IC70 present; activation (rescue from dofetilide block), less the hit threshold, % at 10 µM; 310,000 tested, 0.51% active; AID 1511, 2009;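 active means activation above the mean of controls blocked by dofetilide plus 5 SD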;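 further: thallium influx through hERG after potassium depolarization seen as dye fluorescence rise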
KCNQ1 act = potentiators or activators of KCNQ1 channel, primary screen, cell-based, thallium flux, high-throughput; Potassium voltage-gated channel subfamily KQT member 1 (Homo sapiens), P51787; CHO-K1 KCNQ1, thallium flux FluxOR fluorescence; hits give high values; B-score at 10 µM; 310,000 tested, 0.35% active; AID 2648, 2010;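 active means fluorescence ratio B-score, a plate-corrected score, at least three library SD, with initial intensity B-score within 5 SD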
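assay system = KCNQ1-transfected CHO-K1 cells | medium = assay buffer with matched DMSO | probe or stimulus = depolarizing K+/Tl+ stimulus, K2SO4 and Tl2SO4 each 12.5 mM in 5x stock | dosing = single dose | incubation = dye 90 min, compound 20 min, room temperature | detection = kinetic FluxOR fluorescence, 10 s baseline plus 110 s post-stimulus | evaluation = ratio B score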
Kir21 inh = inhibitors of mouse Kir2.1 inward-rectifier potassium channel; HEK293-Kir2.1, FluxOR thallium flux fluorescence; hits give low values; B-score at 10 µM; 310,000 tested, 0.85% active;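 active means fluorescence ratio B-score at or below minus 3 SD of library scores, with starting-brightness B-score within 2 SD, cut at about -4.2 in these data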;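 further: channel flux triggered by added potassium and thallium sulfate stimulus; B-score of peak minus minimum fluorescence over baseline after thallium stimulus; more negative B-score means stronger Kir2.1 block with less thallium influx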
KCNK3 block = human KCNK3 channel inhibitors, primary screen, CHO cells, FluxOR thallium flux, B-score | Potassium channel subfamily K member 3 (Homo sapiens), O14649 | FluxOR fluorescence; hits give low values | B-score at 10 µM | 340,000 tested, 0.84% active | AID 602410, 2012;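 active means B-score under library mean minus 4 SD, starting fluorescence ratio at most library mean plus 5 SD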;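 further: more negative B-score means stronger inhibition of thallium flux through KCNK3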
Target sequence (O14649 whole entry, looked up): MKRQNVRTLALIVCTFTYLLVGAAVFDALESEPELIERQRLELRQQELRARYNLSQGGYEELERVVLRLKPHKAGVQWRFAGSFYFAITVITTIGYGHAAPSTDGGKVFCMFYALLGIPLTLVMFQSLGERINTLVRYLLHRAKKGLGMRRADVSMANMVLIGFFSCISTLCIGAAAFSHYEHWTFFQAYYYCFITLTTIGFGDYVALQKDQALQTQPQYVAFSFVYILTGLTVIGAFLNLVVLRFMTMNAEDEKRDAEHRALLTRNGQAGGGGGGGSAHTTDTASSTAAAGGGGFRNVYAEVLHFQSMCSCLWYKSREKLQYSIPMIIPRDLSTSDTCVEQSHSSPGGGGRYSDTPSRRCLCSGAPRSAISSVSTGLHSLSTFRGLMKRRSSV
KCNQ1 block = inhibitors of human KCNQ1 channel, primary screen, cell-based, thallium flux, high-throughput. Potassium voltage-gated channel subfamily KQT member 1 (Homo sapiens), P51787. CHO-K1 KCNQ1, FluxOR thallium flux fluorescence; hits give high values. B-score at 10 µM. 310,000 tested, 1.3% active;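 active means compounds whose thallium flux B-score, printed positive for inhibition, exceeds three library SD while starting fluorescence stays within three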;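 further: channel opened by potassium depolarization with thallium stimulus after 20 min compound exposure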
KCNK9 inh = KCNK9 potassium channel inhibitors, primary screen, HEK293 cells, thallium flux. 310,000 tested, 1.2% active. AID 488922, 2010. FluxOR thallium flux fluorescence; hits give low values. B-score at 10 µM. Potassium channel subfamily K member 9 (Homo sapiens), Q9NPC2;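 active means ratio B-score over 3 SD below the library mean, with starting fluorescence within 5 SD of its mean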;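 further: negative B-score means less thallium flux so channel inhibition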
Numbers stand for hits; i = inactive; nt = no result given.

SMILES	hERG protect	KCNQ1 act	Kir21 inh	KCNK3 block	KCNQ1 block	KCNK9 inh
CSC(C(=O)c1cc2ccccc2o1)c1ccccc1 (configuration not stated)	i	15	i	i	i	i
CC1=C(C(=O)N2CCCC(CCC(=O)NCc3ccccc3F)C2)OCCO1 (configuration not stated)	i	i	i	i	i	i
Cc1ccnc(NC(=O)c2cccc(NS(=O)(=O)c3ccccc3C)c2)c1	nt	nt	nt	i	nt	nt
O=C(c1ccc([N+](=O)[O-])cc1)N1CCC(Cc2ccccc2)CC1	i	i	i	i	i	-7.4
COc1ccccc1C(=O)NCCC(=O)N1CC=C(c2ccccc2)CC1	i	i	-4.46	i	i	i
Cc1cc(Cn2nnnc2-c2ccncc2)cc(C)c1O	i	i	i	i	i	i
CCC1CCCCN1Cc1ccc(OC)c(C)c1C (configuration not stated)	5.3	i	i	i	i	i
O=C1CCSc2c1ccc1ccccc21	nt	nt	nt	i	nt	nt
CN(C)C(=O)CN1CCN(C(=O)CCl)CC1	5.1	i	i	i	i	i
COc1ccc(NC(=O)CNS(=O)(=O)c2ccc(Cl)cc2)cc1	i	i	i	i	i	i
COc1ccc(C(CNC(=O)C(=O)NC2CCCC2)N2CCN(C)CC2)cc1 (configuration not stated)	i	i	i	i	i	i
Cc1cccc2nc(CNC(=O)CC3C(=O)NCCN3Cc3cccc(F)c3)cn12 (configuration not stated)	i	i	i	i	i	i
Cc1nn(-c2ccccn2)c2c1C(c1ccsc1)C1=C(CCCC1=O)N2 (configuration not stated)	i	i	i	i	i	i
N#CC1=C(N)SC(N)=C(C#N)C1CCC1CCCCC1	i	i	i	nt	9	i
NS(=O)(=O)c1ccc(Nc2ncccc2[N+](=O)[O-])cc1	4.6	i	i	i	i	i
COc1cc2cc(C(c3nnnn3C3CCCC3)N3CCc4ccccc43)c(=O)[nH]c2cc1OC (configuration not stated)	i	i	i	i	i	i
Cc1[nH]nc(SCC(=O)N2CCCCC2)c1[N+](=O)[O-]	i	10	i	i	i	i
COc1ccc(-c2cn3cc(C(=O)NN)ccc3n2)cc1	5.2	i	i	i	i	i
Cn1c(-c2sccc2OCc2ccc(Cl)cc2Cl)n[nH]c1=S	i	i	-5.5	i	i	i
CCc1nc(NCC2CCCO2)c2oc3ccccc3c2n1 (configuration not stated)	i	i	i	-28	i	i
N#C/C(=C\c1cccc(Br)c1)C(=O)N1CCCCC1	i	i	-6.9	i	i	i
COc1cc(Cl)c(C)cc1NC(=O)CSc1sc2c(O)cc(=O)[nH]c2c1C#N	4.7	i	i	i	i	i
COc1ccccc1-n1c(SCC(=O)c2ccc(O)cc2O)nc2cc([N+](=O)[O-])ccc21	i	i	i	i	6	i
COc1ccc(Nc2nc(NCc3ccco3)nc(N)c2[N+](=O)[O-])cc1	i	i	i	i	i	-7.8
Cc1cccc(C)c1OCCCCc1c(C)n[nH]c1C	i	i	i	i	i	-8
CN(C)CCNC(=O)c1cc2sc3ccccc3c2s1	i	i	-4.2	i	i	i
Cc1ccc(CSCCNS(=O)(=O)c2ccc([N+](=O)[O-])cc2)cc1	i	i	-4.4	i	i	i
